Experimental data published in ChEMBL document CHEMBL3734686, “Synthesis, Photophysical Properties, and Biological Evaluation of trans-Bisthioglycosylated Tetrakis(fluorophenyl)chlorin for Photodynamic Therapy” (J Med Chem, 2015).
Calls of active or inactive are those of the source.

Assays:
4T1 [1] = assay: Antiangiogenic activity against mouse 4T1 cells implanted in BALB/c mouse at 0.045 mg/kg, ip administered for 48 hrs followed by irradiation at 48 J/cm2 measured after 6 days by hematoxylin/eosin-staining based microscopic analysis; assay type: functional, organism-based
In short: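 4T1 cells (1 × 10^6 in HBSS) were implanted in the left rear thigh of female BALB/c mice. At 48 h after i.p. dosing at 31.25 nmol·kg−1 in ethanol/PEG400/H2O (2/3/5) with 0.1% DMSO, the tumour was irradiated with a 100-W halogen lamp (λ > 500 nm, 48 J·cm−2). Skin with tumour was taken 6 days later, fixed in 4% paraformaldehyde, paraffin-embedded, cut into 7-µm sections, H&E-stained and examined by light microscopy.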

4T1 [2] = assay: Antitumor activity against mouse 4T1 cells implanted in BALB/c mouse at 0.18 mg/kg, ip assessed as tumor growth inhibition administered for 48 hrs followed by irradiation at 40 mW/cm2 for 20.1 mins measured after 5 days by Vernier calipers; assay type: functional, organism-based
In short: (§1)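 Female BALB/c mice carried 4T1 thigh tumours (1 × 10^6 cells) of 50–60 mm3. They were dosed i.p. at 250–31.25 nmol·kg−1 in ethanol/PEG400/H2O (2/3/5) containing 0.1% DMSO and kept dark. At 48 h the tumour was irradiated with a 100-W halogen lamp at 40 mW·cm−2 for 20.1 min. Tumour size was measured daily by caliper as length × width²/2 and normalised to day 0.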

Spleen = assay: Drug uptake in BALB/c mouse spleen implanted with mouse 4T1 cells assessed per gram of tissue at 0.18 mg/kg, ip after 12 hrs by HPLC-based fluorescence analysis; assay type: ADME, organism-based; conditions: in vivo
In short: (§2)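 Female BALB/c mice with 4T1 cells (1 × 10^6 in HBSS) implanted in left rear thigh; single i.p. dose, 7 in ethanol/PEG400/H2O (2/3/5) with 0.1% DMSO, mono-L-aspartyl chlorin e6 in saline; kept dark until sacrifice. Tissues washed, frozen, homogenized in CH3OH/DMSO/H2O (32/8/1), centrifuged 2300×g; supernatant analysed by HPLC with fluorescence detection; three animals per time point.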

Stomach [3] = assay: Drug uptake in BALB/c mouse stomach implanted with mouse 4T1 cells assessed per gram of tissue at 0.18 mg/kg, ip after 72 hrs by HPLC-based fluorescence analysis; assay type: ADME, organism-based; conditions: in vivo; in short: as §2
Muscle tissue [4] = assay: Drug uptake in BALB/c mouse muscle implanted with mouse 4T1 cells assessed per gram of tissue at 0.18 mg/kg, ip after 6 hrs by HPLC-based fluorescence analysis; assay type: ADME, organism-based; conditions: in vivo
In short: (§3)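 Female BALB/c mice bearing 4T1 thigh tumours received an i.p. dose in ethanol/PEG400/H2O (2/3/5) with 0.1% DMSO, or in saline, and were kept dark until killed. Tissues were weighed (100 mg), homogenised in CH3OH/DMSO/H2O (32/8/1) and centrifuged twice at 2300×g at 4°C. Supernatants were analysed by HPLC with fluorescence detection (λex 404/λem 654 nm or λex 400/λem 666 nm). n = 3 per time point.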

4T1 [5] = assay: Antitumor activity against mouse 4T1 cells implanted in BALB/c mouse at 0.045 mg/kg, ip assessed as tumor growth inhibition administered for 48 hrs followed by irradiation at 40 mW/cm2 measured after 7 days; assay type: functional, organism-based; in short: as §1
Muscle tissue [6] = assay: Drug uptake in BALB/c mouse muscle implanted with mouse 4T1 cells assessed per gram of tissue at 0.18 mg/kg, ip after 12 hrs by HPLC-based fluorescence analysis; assay type: ADME, organism-based; conditions: in vivo; in short: as §3
Stomach [7] = assay: Drug uptake in BALB/c mouse stomach implanted with mouse 4T1 cells assessed per gram of tissue at 0.18 mg/kg, ip after 48 hrs by HPLC-based fluorescence analysis; assay type: ADME, organism-based; conditions: in vivo; in short: as §2
T98G = assay: Photocytotoxicity against human T98G cells assessed as cell survival preincubated for 24 hrs followed by irradiation at 16 J/cm2 measured at 24 hrs by WST-8 assay; assay type: functional, cell-based; conditions: light or radiation study
In short: (§4)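 Cells (5 × 10^3/well) in DMEM with 10% FCS, 24 h at 37°C, 5% CO2; photosensitizer 1–50000 nM (1% DMSO final) for 24 h, washed, fresh medium. Irradiated with 100-W halogen lamp through λ>500 nm or λ>600 nm cutoff filter to 16 J·cm−2; WST-8 absorbance at 450 nm 24 h later, survival normalized to no-drug wells.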

Zone of skin = assay: Drug uptake in BALB/c mouse skin implanted with mouse 4T1 cells assessed per gram of tissue at 0.18 mg/kg, ip after 12 hrs by HPLC-based fluorescence analysis; assay type: ADME, organism-based; conditions: in vivo; in short: as §2
Heart [8] = assay: Drug uptake in BALB/c mouse heart implanted with mouse 4T1 cells assessed per gram of tissue at 0.18 mg/kg, ip after 24 hrs by HPLC-based fluorescence analysis; assay type: ADME, organism-based; conditions: in vivo; in short: as §3
Urinary bladder = assay: Drug uptake in BALB/c mouse bladder implanted with mouse 4T1 cells assessed per gram of tissue at 0.18 mg/kg, ip after 12 hrs by HPLC-based fluorescence analysis; assay type: ADME, organism-based; conditions: in vivo; in short: as §3
4T1 [9] = assay: Potency index, ratio of compound antitumor activity to mono-L-aspartyl chlorin e6 antitumor activity against mouse 4T1 cells implanted in ip dosed BALB/c mouse; assay type: functional
HeLa [10] = assay: Drug uptake in human HeLa cells at 0.1 uM after 24 hrs by spectrophotometrical analysis; assay type: ADME, cell-based
In short: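 HeLa cells (2.5 × 10^6/well) in DMEM with 10% FCS, preincubated 24 h at 37°C; photosensitizer added to 0.1 µM final (1% DMSO) for 24 h, two wells each. Cells washed twice with PBS, lysed in DMSO, Soret-band absorbance read against DMSO calibration; mean of three replicate experiments.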

Heart [11] = assay: Drug uptake in BALB/c mouse heart implanted with mouse 4T1 cells assessed per gram of tissue at 0.18 mg/kg, ip after 12 hrs by HPLC-based fluorescence analysis; assay type: ADME, organism-based; conditions: in vivo; in short: as §3
Liver [12] = assay: Drug uptake in BALB/c mouse liver implanted with mouse 4T1 cells assessed per gram of tissue at 0.18 mg/kg, ip after 24 hrs by HPLC-based fluorescence analysis; assay type: ADME, organism-based; conditions: in vivo; in short: as §3
Lung [13] = assay: Drug uptake in BALB/c mouse lung implanted with mouse 4T1 cells assessed per gram of tissue at 0.18 mg/kg, ip after 6 hrs by HPLC-based fluorescence analysis; assay type: ADME, organism-based; conditions: in vivo; in short: as §3
[14] = Drug uptake in BALB/c mouse large intestine implanted with mouse 4T1 cells assessed per gram of tissue at 0.18 mg/kg, ip after 6 hrs by HPLC-based fluorescence analysis; assay type: ADME, organism-based; conditions: in vivo; in short: as §3
Liver [15] = assay: Drug uptake in BALB/c mouse liver implanted with mouse 4T1 cells assessed per gram of tissue at 0.18 mg/kg, ip after 48 hrs by HPLC-based fluorescence analysis; assay type: ADME, organism-based; conditions: in vivo; in short: as §3
Lung [16] = assay: Drug uptake in BALB/c mouse lung implanted with mouse 4T1 cells assessed per gram of tissue at 0.18 mg/kg, ip after 48 hrs by HPLC-based fluorescence analysis; assay type: ADME, organism-based; conditions: in vivo; in short: as §3
Kidney = assay: Drug uptake in BALB/c mouse kidney implanted with mouse 4T1 cells assessed per gram of tissue at 0.18 mg/kg, ip after 12 hrs by HPLC-based fluorescence analysis; assay type: ADME, organism-based; conditions: in vivo; in short: as §3
HeLa [17] = assay: Photocytotoxicity against human HeLa cells assessed as cell survival preincubated for 24 hrs followed by irradiation at 16 J/cm2 measured at 24 hrs by WST-8 assay; assay type: functional, cell-based; conditions: light or radiation study; in short: as §4
Liver [18] = assay: Drug uptake in BALB/c mouse liver implanted with mouse 4T1 cells assessed per gram of tissue at 0.18 mg/kg, ip after 6 hrs by HPLC-based fluorescence analysis; assay type: ADME, organism-based; conditions: in vivo; in short: as §3

SMILES: CN1CC2C3=N/C(=C(/c4c(F)c(F)c(S[C@@H]5O[C@H](CO)[C@@H](O)[C@H](O)[C@H]5O)c(F)c4F)C4=N/C(=C(/c5c(F)c(F)c(F)c(F)c5F)c5ccc([nH]5)/C(c5c(F)c(F)c(S[C@@H]6O[C@H](CO)[C@@H](O)[C@H](O)[C@H]6O)c(F)c5F)=C5/C=CC(=N5)C3c3c(F)c(F)c(F)c(F)c3F)C=C4)C2C1 (stereo partly drawn)
- Activity (4T1 [1]): Active
- Activity (4T1 [2]): Active
- Drug uptake (Spleen): 55 ng
- Drug uptake (Stomach [3]): 7 ng
- Drug uptake (Muscle tissue [4]): 2.2 ng
- Activity (4T1 [5]): Active
- Drug uptake (Muscle tissue [6]): 4 ng
- Drug uptake (Stomach [7]): 6 ng
- EC50 (T98G): 0.5 nM
- Drug uptake (Zone of skin): 0 ng
- Drug uptake (Heart [8]): 6.1 ng/g
- Drug uptake (Urinary bladder): 95 ng/g
- Ratio (4T1 [9]): 250
- Drug uptake (HeLa [10]): Active
- Drug uptake (Heart [11]): 6 ng/g
- Drug uptake (Liver [12]): 60 ng
- Drug uptake (Lung [13]): 70 ng/g
- Drug uptake [14]: 80 ng
- Drug uptake (Liver [15]): 9 ng
- Drug uptake (Lung [16]): 11 ng
- Drug uptake (Kidney): 25 ng
- EC50 (HeLa [17]): 0.5 nM
- Drug uptake (Liver [18]): 109 ng/g
